Most compounds without a hit are left out; they make up all but 1.4% or so of the library.
APJ ag = APJ receptor agonism. CHO-K1 APJ PathHunter beta-arrestin, luminescence; 0% DMSO wells, 100% apelin. activation, % at 20 µM. 330,000 compounds, 0.11% hits. AID 2520;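 active = activation more than six SD over the plate average, tested at 20 µM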;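 note: 0% = DMSO alone and 100% = apelin-13 at 10 nM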
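Assay system: CHO-K1 APJ beta-arrestin complementation cell line / Compound: single test compound dose, 20 µM final, 1% DMSO / Times: overnight seeding, 90 min compound at 25 °C, 1 h detection / Technique: beta-gal luminescence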
CCR6 antag = antagonists of human CCR6 receptor; P51684; CHO-K1 CCR6 PathHunter beta-arrestin, luminescence, CCL20-stimulated; inhibition, % at 20 µM; 340,000 compounds, 0.49% hits;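 active = compounds whose inhibition of the agonist-driven luminescence signal at 20 µM reaches about 50%, limit read from the data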;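 note: cells stimulated with CCL20 at 14 nM final; plate controls were DMSO with CCL20 for no effect and DMSO without agonist for full effect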
CXCR6 inh = blocks human CXCR6 beta-arrestin recruitment; O00574; CHO-K1 PathHunter CXCR6 beta-arrestin, luminescence; inhibition, % at 20 µM; AID 602244; 360,000 compounds, 0.36% hits; in the data active = inhibition above about 34%, passing the limit was not always enough;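 note: antagonist mode with CXCL16 agonist at 10 nM final; 0% = 10 nM CXCL16 with DMSO and 100% = unstimulated wells without agonist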
A3A deaminase = human APOBEC3A DNA deaminase inhibition. recombinant A3A, FAM/TAMRA ssDNA deamination fluorescence. AID 493011. inhibition, % at 20 µM. 330,000 compounds, 0.41% hits;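 active = at least 40% inhibition at 20 µM here, with at most 30% in a related deaminase screen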;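 note: plate controls were A3A with DMSO for no effect and wells lacking A3A enzyme for full effect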
APJ antag = blocks the human apelin receptor APJ. CHO-K1 APJ beta-arrestin complementation, luminescence. inhibition, % at 20 µM. 330,000 compounds, 0.32% hits. AID 2521;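 active = inhibition above about 40% at 20 µM, limit read from the data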;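 note: cells challenged with 10 nM apelin-13 agonist together with compound; plate controls were apelin-13 plus DMSO wells for no effect and DMSO wells lacking apelin-13 for full effect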
A3G deaminase = blocks human APOBEC3G single-stranded DNA deamination. inhibition, % at 20 µM. 330,000 compounds, 0.28% hits. recombinant A3G, ssDNA deamination FAM/TAMRA fluorescence. Q9HC16. AID 493012;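 active = inhibition of at least 40% at 20 µM, with no more than 30% in the related APOBEC3A deaminase screen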;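 note: plate controls were DMSO wells with A3G for no effect and wells lacking A3G enzyme for full effect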
Target sequence (Q9HC16 whole entry, looked up): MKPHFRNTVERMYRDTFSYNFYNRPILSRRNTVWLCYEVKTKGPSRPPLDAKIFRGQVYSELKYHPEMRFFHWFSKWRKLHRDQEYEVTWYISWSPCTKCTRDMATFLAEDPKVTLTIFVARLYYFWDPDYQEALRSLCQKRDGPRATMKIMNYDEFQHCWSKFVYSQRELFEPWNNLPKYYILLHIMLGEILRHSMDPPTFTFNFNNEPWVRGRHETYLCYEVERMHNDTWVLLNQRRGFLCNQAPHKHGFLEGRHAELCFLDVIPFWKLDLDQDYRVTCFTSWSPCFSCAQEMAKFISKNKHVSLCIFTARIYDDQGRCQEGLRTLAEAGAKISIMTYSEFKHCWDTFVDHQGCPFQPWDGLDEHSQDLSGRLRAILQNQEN
A3A conf = confirmation of human APOBEC3A DNA deaminase inhibitors. shares compounds with A3A deaminase. recombinant A3A, ssDNA deaminase UDG fluorescence assay. inhibition, % at 20 µM. 1,400 compounds, 63% hits;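 active = inhibition reaching a set limit, 80% of the first screen's cutoff, at 20 µM in any replicate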;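 note: plate controls were DMSO wells with A3A for no effect and wells lacking A3A enzyme for full effect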
UDG A3A counter = UDG inhibition in APOBEC3A counter-screen; 1,000 tested, under 10 active; inhibition, % at 20 µM; shares compounds with A3A deaminase; UDG counterscreen, FAM/TAMRA uracil oligo fluorescence; AID 504714; call rule not given here
* = called active by the depositor; nt = not tested or not shown.

SMILES | APJ ag | CCR6 antag | CXCR6 inh | A3A deaminase | APJ antag | A3G deaminase | A3A conf | UDG A3A counter
CCCc1cc(=O)n2[nH]c(C)c(-c3ccccc3)c2n1 | -1 | -27 | 7 | -1 | 9 | -9 | nt | nt
Fc1ccc(C2=Nc3cccc4cccc(c34)N2)cc1 | 2 | -6 | -10 | -2 | -3 | -5 | nt | nt
Cc1ccc2[nH]cc(/C=C/c3cc[n+](C)cc3)c2c1 | 2 | 11 | -13 | 49* | -6 | -14 | 67* | -8
COC(=O)C1=C(C)N(Cc2ccccc2)C(=NCc2cccc(Cl)c2)N[C@H]1c1cccc(F)c1 | -3 | 26 | -2 | 0 | 39 | -4 | nt | nt
N#Cc1ccc(S(=O)(=O)N2CCCCC2c2cc(C(=O)NCc3cccnc3)no2)cc1 (stereo unspecified) | nt | nt | -5 | nt | nt | nt | nt | nt
COC/C=C/C1=CC2=CC(=O)C(C)(OC(=O)c3cccs3)C(=O)C2=CO1 (stereo unspecified) | 1 | nt | nt | 20 | 2 | 8 | nt | nt
COc1ccc(N2C(=O)C3CC(C)=C(C)CC3C2=O)c(OC)c1 (stereo unspecified) | -5 | 9 | 2 | -2 | 6 | -7 | nt | nt
CN(CCN1CCOCC1)Cc1nc(-c2ccc(Cl)cc2)no1 | -2 | 6 | 4 | 2 | 5 | -1 | nt | nt
Cc1ccc(S(=O)(=O)NCCC(=O)NCC(=O)Nc2c(C)cccc2C)cc1C | -5 | 4 | 7 | -4 | 9 | -9 | nt | nt
COc1ccc(S(=O)(=O)NC(=O)C2(C)CCN2C(=O)CCC2CCCC2)cc1OC (stereo unspecified) | nt | nt | 4 | nt | nt | nt | nt | nt
CC[C@@]1(C(=O)OC)N[C@H](CN(C)C(=O)COc2ccccc2)[C@@H]2C(=O)N(Cc3ccccc3)C(=O)[C@@H]21 | -2 | 1 | -3 | -4 | 15 | -7 | nt | nt
c1ccc(CNc2nc(-c3ccccc3)nc3ccccc23)cc1 | -2 | 6 | -8 | -1 | 14 | -7 | nt | nt
O=C(O)C(Cc1c[nH]c2ccccc12)N1C(=O)C2C3c4ccccc4C(c4ccccc43)C2C1=O (stereo unspecified) | -3 | 9 | -6 | -1 | 0 | -6 | nt | nt
CCn1c(C)c2c([n+]1CC)CC(C)(C)CC2=O | -5 | -7 | 16 | 59* | 5 | 27 | 76* | -4
Cc1cscc1-c1ccc(C(=O)Nc2c(C)cccc2C)o1 | nt | nt | -2 | nt | nt | nt | nt | nt
CC(C)Oc1ccc(OCCSc2nc3ccccc3n2CC(=O)O)cc1 | -1 | -20 | -1 | 70* | 11 | 7 | 24 | nt
O=c1[nH]c(=O)n(CCc2ccc(F)cc2)c(O)c1C=NCc1ccc2c(c1)OCO2 | 1 | 3 | -11 | 68* | -4 | 20 | 2 | nt
Oc1cccc(O)c1O | -5 | nt | nt | 42* | -77 | 4 | 44* | nt
O=C(Nc1nc2ccccc2s1)C1CCN(S(=O)(=O)c2cc([N+](=O)[O-])ccc2Cl)CC1 | 9 | 4 | -35 | 80* | -57 | 22 | 40* | nt
Cn1c(SCC(=O)NCc2ccco2)nnc1-c1ccccc1 | 1 | -1 | -3 | 2 | 6 | -3 | nt | nt
COc1cc(C(=O)NCc2ccco2)c(Br)c(OC)c1OC | -5 | 15 | -4 | 51* | -13 | -3 | -9 | -3
C[n+]1cc(C(=O)N2CCCCC2)ccc1/C=C/c1c[nH]c2ccccc12 | -4 | -8 | 0 | 75* | -4 | 14 | 73* | 7
COc1cc2c(cc1OC)C[N+](C)(C)CC2 | 0 | -19 | 1 | 45* | -67 | 11 | 75* | -4

High-throughput results from PubChem.
